Experimental data: ChEMBL document CHEMBL3112535, “Undesired versus designed enzymatic cleavage of linkers for liver targeting” (Bioorg Med Chem Lett, 2014)

Experiments:
[1] = target: T1, Liver carboxylesterase 1 (Homo sapiens, UniProt P23141); test: Metabolic stability of the compound in human liver microsomes assessed as carboxylesterase-1-mediated hydrolysis by measuring intrinsic clearance at 1 uM in absence of NADPH; assay type: ADME
T1 sequence (P23141 whole entry): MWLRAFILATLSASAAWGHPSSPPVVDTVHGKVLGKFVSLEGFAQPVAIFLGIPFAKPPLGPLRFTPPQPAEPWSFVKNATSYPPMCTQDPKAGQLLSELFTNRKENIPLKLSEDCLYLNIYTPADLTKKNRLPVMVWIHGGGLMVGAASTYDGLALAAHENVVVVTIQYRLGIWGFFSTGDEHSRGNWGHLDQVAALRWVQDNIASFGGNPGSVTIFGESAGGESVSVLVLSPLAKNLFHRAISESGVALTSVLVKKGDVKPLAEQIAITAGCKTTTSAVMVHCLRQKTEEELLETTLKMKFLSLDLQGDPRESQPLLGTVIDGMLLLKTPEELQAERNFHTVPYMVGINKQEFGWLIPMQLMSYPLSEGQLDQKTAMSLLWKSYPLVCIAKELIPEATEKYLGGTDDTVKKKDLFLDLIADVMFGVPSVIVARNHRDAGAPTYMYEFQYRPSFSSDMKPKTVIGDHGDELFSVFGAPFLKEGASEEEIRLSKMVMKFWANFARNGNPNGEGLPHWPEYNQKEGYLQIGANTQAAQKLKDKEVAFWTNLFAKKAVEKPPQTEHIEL
In short: (§1)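 Pooled mixed-gender human liver (N = 50) or intestinal (N = 6) microsomes at 0.5 or 0.76 mg/mL final, in 100 mM potassium phosphate pH 7.4, prewarmed 5 min at 37 °C. Substrate 1 µM, n = 2, final DMSO 0.025% and acetonitrile 0.98%. Aliquots taken over 0–60 min into acetonitrile with terfenadine internal standard. Parent loss by LC–MS/MS. CLint = 0.693·(mL incubation)/(t1/2·protein concentration).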

[2] = target: T2, Cocaine esterase (Homo sapiens, UniProt O00748); test: Metabolic stability of the compound in human intestinal microsomes assessed as carboxylesterase-2-mediated hydrolysis by measuring intrinsic clearance at 1 uM in absence of NADPH; assay type: ADME, Intestine; in short: as §1
T2 sequence (O00748 whole entry): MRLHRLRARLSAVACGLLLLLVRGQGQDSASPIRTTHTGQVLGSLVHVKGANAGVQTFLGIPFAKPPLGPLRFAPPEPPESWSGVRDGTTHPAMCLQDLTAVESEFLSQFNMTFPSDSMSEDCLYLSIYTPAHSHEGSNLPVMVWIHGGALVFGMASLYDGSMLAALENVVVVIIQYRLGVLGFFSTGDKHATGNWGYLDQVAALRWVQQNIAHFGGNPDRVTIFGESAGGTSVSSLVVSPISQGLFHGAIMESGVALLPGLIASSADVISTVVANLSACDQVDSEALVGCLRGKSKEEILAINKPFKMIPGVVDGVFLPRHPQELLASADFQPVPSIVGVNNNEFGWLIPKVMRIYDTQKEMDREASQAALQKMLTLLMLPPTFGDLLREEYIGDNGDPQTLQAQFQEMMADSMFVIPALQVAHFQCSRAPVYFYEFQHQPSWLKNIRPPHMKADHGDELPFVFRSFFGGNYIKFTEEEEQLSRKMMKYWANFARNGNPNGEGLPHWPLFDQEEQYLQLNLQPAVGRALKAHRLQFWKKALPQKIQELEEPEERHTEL

[3] = target: T1, Liver carboxylesterase 1; test: (§2) Metabolic stability of the compound in human liver microsomes assessed as carboxylesterase-1-mediated hydrolysis by measuring half life in absence of NADPH; assay type: ADME; conditions: microsomes; in short: as §1
[4] = target: T2, Cocaine esterase; test: (§3) Metabolic stability of the compound in human intestinal microsomes assessed as carboxylesterase-2-mediated hydrolysis by measuring half life in absence of NADPH; assay type: ADME, Intestine; conditions: microsomes; in short: as §1
[5] = target: T1, Liver carboxylesterase 1; test: Metabolic stability of the compound assessed as recombinant carboxylesterase-1 (unknown origin)-mediated hydrolysis after 60 mins; assay type: ADME; conditions: 1 h
In short: (§4)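 Metabolite identification. Substrate at 10 µM final (DMSO stock diluted in acetonitrile) incubated 1 h at 37 °C, pH 7.4, n = 1, with one of: recombinant CE-1 bactosomes, recombinant CE-2 bactosomes, control E. coli cytosol, or human liver or intestinal microsomes. Quench in acetonitrile, centrifuge, dry supernatant under nitrogen, reconstitute in mobile phase. Metabolite formation read by LC–MS/MS.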

[6] = target: T2, Cocaine esterase; test: Metabolic stability of the compound assessed as recombinant carboxylesterase-2 (unknown origin)-mediated hydrolysis after 60 mins; assay type: ADME; conditions: 1 h; in short: as §4
[7] = target: T3, carboxylesterase-1 (Homo sapiens, UniProt P23141); test: as §2; assay type: ADME; conditions: liver microsomes; in short: as §1
T3 sequence (P23141 whole entry): T1 sequence (P23141 whole entry)

[8] = target: T4, carboxylesterase-2 (Homo sapiens, UniProt O00748); test: as §3; assay type: ADME, Intestine; conditions: intestinal microsomes; in short: as §1
T4 sequence (O00748 whole entry): T2 sequence (O00748 whole entry)

CLint [1] [µL/min/mg] | CL [2] [µL/min/mg] | t1/2 [3] [min] | t1/2 [4] [min] | Stability [5] | Stability [6] | half-life [7] [min] | half-life [8] [min] | SMILES
240 | 1000 | 5.7 | 1.4 |  |  |  |  | COC(=O)NCCCC(C)(C)C(=O)Oc1ccc(Oc2ccc(CN(Cc3ccccc3)c3cccc(NS(C)(=O)=O)c3C)cc2)cc1
140 | 480 | 6.7 | 1.9 | Stable | Unstable |  |  | COC(=O)NCCCC(Cc1cn(Cc2ccccc2)nn1)C(=O)Oc1ccc(Oc2ccc(CN(Cc3ccccc3)c3cccc(NS(C)(=O)=O)c3C)cc2)cc1 (centres undefined)
73 | 140 | 19 | 9.9 |  |  |  |  | COC(=O)NCCCC(Cc1ccccc1)C(=O)Oc1ccc(Oc2ccc(CN(Cc3ccccc3)c3cccc(NS(C)(=O)=O)c3C)cc2)cc1 (centres undefined)
19 | 43 | 73 | 32 | Stable | Unstable |  |  | COC(=O)NCCCC(C)(Cc1ccccc1)C(=O)Oc1ccc(Oc2ccc(CN(Cc3ccccc3)c3cccc(NS(C)(=O)=O)c3C)cc2)cc1 (centres undefined)
170 | 240 | 5.3 | 3.8 | Stable | Unstable |  |  | COC(=O)NCCCC(Cc1cn(Cc2ccccc2)nn1)C(=O)OCCOc1ccc(Oc2ccc(CN(Cc3ccccc3)c3cccc(NS(C)(=O)=O)c3C)cc2)cc1 (centres undefined)

The next lines start with the compound.

SMILES | CLint [1] [µL/min/mg] | CL [2] [µL/min/mg] | t1/2 [3] [min] | t1/2 [4] [min] | Stability [5] | Stability [6] | half-life [7] [min] | half-life [8] [min]
COC(=O)NCCCC(C)C(=O)Oc1ccc(Oc2ccc(CN(Cc3ccccc3)c3cccc(NS(C)(=O)=O)c3C)cc2)cc1 (centres undefined) | 1000 | 2600 | 1.3 | 0.53 |  |  |  | 
C#CCC(CCCNC(=O)OC)C(=O)Oc1ccc(Oc2ccc(CN(Cc3ccccc3)c3cccc(NS(C)(=O)=O)c3C)cc2)cc1 (centres undefined) | 550 | 1700 | 2.5 | 0.84 |  |  |  | 
COC(=O)NCCCC(CC(C)C)C(=O)Oc1ccc(Oc2ccc(CN(Cc3ccccc3)c3cccc(NS(C)(=O)=O)c3C)cc2)cc1 (centres undefined) | 82 | 220 |  |  |  |  | 17 | 6.3
C#CCC(CCCNC(=O)OC)C(=O)OCCOc1ccc(Oc2ccc(CN(Cc3ccccc3)c3cccc(NS(C)(=O)=O)c3C)cc2)cc1 (centres undefined) | 770 | 1900 | 1.8 | 0.73 | Stable | Unstable |  | 
